In the library only some 3.5% were active in any assay of this set; here they are far more common.
MrgX1 agonist: agonists of human MrgX1 receptor. Q96LB2. MrgX1-HEK293 cells, Fluo-4 calcium fluorescence, agonist mode; stronger effect = higher value. B-score at 10 µM. 310,000 compounds, 0.44% hits. AID 588627;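 active = calcium response B-score plate-corrected fluorescence ratio at least 3 library SD, with starting fluorescence B-score inside 5 SD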
Target sequence (Q96LB2 whole entry, looked up): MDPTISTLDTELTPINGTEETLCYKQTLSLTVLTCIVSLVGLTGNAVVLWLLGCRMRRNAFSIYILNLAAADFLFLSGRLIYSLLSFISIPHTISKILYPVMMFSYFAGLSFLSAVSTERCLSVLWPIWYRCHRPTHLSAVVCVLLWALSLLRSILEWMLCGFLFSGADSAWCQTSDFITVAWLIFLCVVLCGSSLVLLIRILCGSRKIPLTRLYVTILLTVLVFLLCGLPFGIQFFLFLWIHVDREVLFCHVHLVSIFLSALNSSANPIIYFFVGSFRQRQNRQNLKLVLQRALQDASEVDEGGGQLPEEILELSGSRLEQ
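Material – MrgX1-expressing HEK293 cells · Input – 15,000 cells seeded per well · Dosing – compound as first of three additions · Times – overnight seeding, then 1 h dark dye loading · Measured by – kinetic Fluo-4 NW fluorescence of intracellular calcium · Read-out – B-scored fluorescence response ratio · Benchmarks – positive and negative control wells on each plate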
RGS4 inh: inhibitors of human RGS4. P49798. HEK293 M3R/RGS4 inducible, Fluo-4 calcium flux; stronger effect = higher value; triggered by carbachol at its EC20. B-score at 10 µM. 310,000 compounds, 0.45% hits. AID 463165;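 active = B-score, a plate-corrected calcium signal, over three deviations above library mean, with baseline fluorescence within five deviations of library mean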;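 also: RGS4 expression induced by doxycycline in cells with stable M3 receptor; B-score is computed from the integrated fluorescence ratio over baseline after carbachol; higher B-score means a larger calcium signal and so more RGS4 inhibition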
Target sequence (P49798 whole entry, looked up): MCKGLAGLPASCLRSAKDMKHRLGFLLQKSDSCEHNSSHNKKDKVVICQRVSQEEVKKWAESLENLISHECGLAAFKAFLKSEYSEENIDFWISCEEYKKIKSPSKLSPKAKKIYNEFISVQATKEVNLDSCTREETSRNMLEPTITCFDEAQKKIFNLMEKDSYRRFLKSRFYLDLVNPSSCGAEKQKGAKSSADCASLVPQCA
MrgX1 antag: human MrgX1 receptor antagonism, primary screen | B-score at 10 µM | 310,000 compounds, 1.3% hits | MRGX1-HEK293 calcium flux, Fluo-4, BAM8-22 antagonism; stronger effect = lower value | AID 588676;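 active = calcium-response B-score plate-corrected more than 3 library SD below zero, starting fluorescence within 5 deviations, no agonist response on first addition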;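 also: peak minus trough fluorescence over baseline after final BAM8-22 challenge near maximal dose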
MrgX1 allo act: allosterically activates human MrgX1 receptor signaling | 310,000 compounds, 0.63% hits | Q96LB2 | MrgX1-HEK293, Fluo-4 calcium flux, FDSS; stronger effect = higher value | AID 588675 | B-score at 10 µM;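 active = plate-corrected calcium response at least 3 library SD above typical, normal starting fluorescence, not activating the receptor alone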;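 also: compound read alongside a low EC10 to EC30 dose of BAM8-22 agonist; peak minus trough fluorescence over baseline measured at the second addition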
RGS4 act: potentiators or activators of RGS4 | HEK293 M3R/inducible RGS4, carbachol calcium flux Fluo4; stronger effect = lower value | AID 463111 | 310,000 compounds, 0.92% hits | B-score at 10 µM;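 active = B-score of the integrated calcium signal more than 4 SD below the library mean, with starting fluorescence not abnormally high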;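 also: negative B-score means reduced calcium response which marks RGS4 activation or potentiation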
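Also added: carbachol at ECmax as muscarinic agonist stimulus; Assay system: HEK293 cells with stable M3R and inducible RGS4; Timing: overnight RGS4 induction, 30 min dye load 37 °C, 20 min compound RT; Measured by: Fluo4-AM (2 µM) calcium-flux fluorescence, kinetic read.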
Of the large screens only hits and unclear results are named; the others gave an inactive call.

O=c1cc(N2CCCCC2)c(-c2ccccc2)nn1Cc1ccc(Cl)cc1Cl	RGS4 act -8.7
CCC(NC(C)C)C(O)c1ccc(O)c2[nH]c(=O)ccc12 (stereo not given)	MrgX1 agonist 28.1
COc1ccc(OC)c(C2C3CN(C(C)C)CC=C3C(C#N)=C(N)C2(C#N)C#N)c1 (stereo not given)	MrgX1 agonist 27
CCc1cc2c(=O)[nH]c(N3CCCC3)nc2s1	none
CCCC1(C)Nc2ccccc2-c2nc3ccccc3n21 (stereo not given)	none
CN(Cc1ccccc1)S(=O)(=O)c1ccc(S(=O)(=O)N(Cc2ccc(F)cc2)C2CCCC2)cc1	MrgX1 antag -4.6
O=C(Nc1ccc(Br)c(C(F)(F)F)c1)c1ccc(C(F)(F)F)cc1	MrgX1 antag -7.2
O=C(c1ccco1)N1CCN(C(c2cccs2)c2nnnn2C2CCCCC2)CC1 (stereo not given)	RGS4 act -7.6
Oc1ccc(C[C@@H]2CNCCN2CCc2cc(C(F)(F)F)cc(C(F)(F)F)c2)cc1	none
COc1cccc(CN2CCCN(S(=O)(=O)c3ccc(Br)cc3)CC2)c1	none
Cc1c(CCOC(=O)c2ccccc2)sc[n+]1Cc1ccccc1	RGS4 act -10
O=C(N/N=C/c1cccc(OC(=O)c2ccccc2Cl)c1)c1cccnc1	RGS4 act -7.7
COc1cccc(C(=O)NNC2OC(CO)C(O)C2O)c1 (stereo not given)	none
Cc1oc(C)c2c(=O)ccc3c(c12)OC(N)=C(C#N)C3c1ccccc1Cl (stereo not given)	none
CC(=O)c1ccccc1NC(=O)c1ccc2c(c1)NC(=O)C(C)S2 (stereo not given)	none
O=C1NC(=S)S/C1=C1\Sc2ccccc2N1CCCS(=O)(=O)O	MrgX1 antag -4.8
O=C(C[n+]1cc(-c2ccc(F)cc2)n2c1CCC2)N1c2ccccc2Sc2ccccc21	RGS4 act -9.7
Cn1c(/C(C#N)=C(\O)c2cccc(F)c2)nc2ccccc21	MrgX1 antag -5.4
CC(C)N1CCc2c(sc(NC(=S)NC(=O)c3ccccc3)c2C#N)C1	none
COc1ccc(Cl)cc1/C=C1/C(=O)ON=C1C	none
CCOc1ccc(N2C(=O)CN(CC(=O)OC)C2=S)cc1	none
c1ccc(Nc2nc(N3CCCC3)nc(N3CCCC3)n2)cc1	none
O=C(Nc1cccc(NC(=O)c2ccc(-c3ccc(Br)cc3)o2)c1)c1ccccc1	MrgX1 antag -4.6
CCOC(=O)Cc1csc(SCC(=O)Nc2cc(Cl)ccc2Oc2ccccc2)n1	none
COc1ccccc1C(=O)NNC1=C(C(=O)C(F)(F)F)CCC1	MrgX1 agonist 39
CC(NC(=O)/C=C/c1ccco1)c1nc2ccccc2n1Cc1ccccc1F (stereo not given)	MrgX1 antag -5.3
CC(=O)c1cccc(CN(C)CC2CCCN(CCc3ccccc3C)C2)c1 (stereo not given)	RGS4 act -7
COC(=O)c1cc2occc2n1Cc1nc(-c2ccccc2Cl)oc1C	RGS4 act -7.5
COc1cc(C(=O)NC(=S)NNC(=O)c2ccc3c(c2)OCO3)cc(OC)c1OC	MrgX1 agonist 60
COc1ccc(-c2noc3c2-c2nc(-c4ccccc4)sc2CC3)cc1	none
CCCCn1nc(C(=O)Oc2ccc3c(C)cc(=O)oc3c2)c2ccccc2c1=O	MrgX1 antag -6.6
CC1CCc2c(sc3nc(C(C)(C)C)nc(N4CCN(C(=O)CCl)CC4)c23)C1 (stereo not given)	RGS4 act -7.6
COc1ccccc1N=Nc1c(C)n[nH]c1C	none
COc1ccc(C(=O)NCC(=O)N2CCCCC2)cc1OC	none
C=CS(=O)(=O)c1sc(Cl)c(N2CCOCC2)c1[N+](=O)[O-]	RGS4 act -11 (no result: MrgX1 agonist, MrgX1 antag, MrgX1 allo act)
Nc1c(C(=O)O)ccc2c1C(=O)c1ccccc1C2=O	none
Cc1nn(-c2ccccc2)nc1CNC(=O)c1ncoc1-c1ccccc1	RGS4 act -7.39
COC(=O)c1cc(OC)c(OC)cc1NC(=S)NC(=O)c1ccco1	none
O=C(COc1ccc(F)cc1)N/N=C/c1cccc2cccnc12	none
CCc1ccc(-c2nc(CS(=O)CC(=O)NC3CCCCCC3)c(C)o2)cc1 (stereo not given)	none
Cc1ccc(O)c(C2=NNC(c3ccc(Cl)cc3)C2)c1 (stereo not given)	none
CCC(C)(C)c1ccc(OCCCC[n+]2cccc(C)c2C)c(C(C)(C)CC)c1	MrgX1 antag -5.3
CCOc1ccc(S(=O)(=O)N2CCCCC2)cc1NC(=O)Cc1cccs1	none
CC12COC3(C(=O)Nc4ccc([N+](=O)[O-])cc4)CC1CCC32C (stereo not given)	MrgX1 allo act 8.4
CC(OC(=O)c1ccc(=O)n(Cc2ccccc2)n1)C(=O)Nc1cccc(Cl)c1 (stereo not given)	MrgX1 antag -5.3
O=c1c2ccccc2oc2cc(OCc3ccc(F)cc3)cc(O)c12	none
O=[n+]1cc(-c2ccc(Br)cc2)n([O-])c2c1CCC2	MrgX1 antag -4.6
CCN1/C(=C/C(C)=C/c2sc3ccccc3[n+]2CC)Sc2ccccc21	MrgX1 antag -6.4
Cc1ccc(S(=O)(=O)N2[C@@H](c3ccccc3F)C(C(=O)O)=CC[C@H]2c2ccc(C(C)C)cc2)cc1	none (no result: RGS4 inh, RGS4 act)
CC1CCN(CC(CS(=O)(=O)c2ccc([N+](=O)[O-])cc2)N2CCC(C)CC2)CC1 (stereo not given)	MrgX1 antag -5.15
COCCN=c1scc(-c2cccs2)n1/N=C(\C)c1ccco1	MrgX1 allo act 14.8
O=S(=O)(Nc1cc(Cl)ccc1N1CCCCC1)c1cccs1	MrgX1 antag -13.2
COc1ccccc1C(C)Nc1nc(-c2cccnc2)nc2ccccc12 (stereo not given)	RGS4 act -7.12
C=C(C)[C@@H]1CCC2(C(=O)O)CC[C@]3(C)[C@H](CC[C@@H]4[C@@]5(C)CCC(=O)C(C)(C)[C@@H]5CC[C@]43C)[C@@H]12 (stereo not given in full)	MrgX1 antag -8.3
COc1ccccc1-c1ccc(/C=C2/C=C(C)OC2=O)o1	none
Cc1ccc(S(=O)(=O)/N=C(/Nc2ccc3[nH]c(=O)[nH]c3c2)c2ccc(F)cc2)cc1	none
O=C(O)c1ccccc1Nc1cc(Cl)c2nonc2c1[N+](=O)[O-]	none
COc1ccc(S(=O)(=O)N2CCc3ccccc32)cc1C(=O)OCC(=O)c1c(N)n(C)c(=O)n(C)c1=O	RGS4 act -9.6
CCN(CC)CCOC(=O)c1ccc(NC(=O)CCCN2C(=O)/C(=C/c3cccs3)SC2=S)cc1	RGS4 act -8.3
CCCCN(CC)S(=O)(=O)N1CCC(C(=O)NCc2ccc(F)cc2)CC1	none
Cc1oc2cc(Br)c(O)c(Br)c2c1-c1ccccc1	MrgX1 allo act 15
Cn1c(=O)n(CCc2ccccc2)c(=O)c2c1nc1n2CCCN1CCc1ccccc1	RGS4 act -7.7
CCCOc1ccc(CSC(=N)N)cc1C(=O)OC	none
NC(=S)N1OC[C@@H]2COc3ccc4ccccc4c3[C@@H]21	none

Screening results (PubChem BioAssay)
